Publication PMC3904496 (Cancer chemotherapy and pharmacology, 2012)
Like-named read-outs stand apart in the source and are kept apart here.

Key:
liposarcoma [1] = conditions: cited from earlier work
liposarcoma xenograft = conditions: murine liposarcoma xenograft; cited from earlier work
liposarcoma [2] = experiment: Tumor response by RECIST in subjects with liposarcoma; assay type: in vivo, human
[3] = Steady-state plasma pharmacokinetics, phase I trial; assay type: in vivo, human; conditions: for Mean peak plasma level: steady state; for AUC: po
How it was run: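 Liposarcoma patients took oral test compound twice daily with food. On day 8 of cycle 1, EDTA blood was drawn predose and 0.5–8 h post-dose, iced, spun within 1 h and stored as plasma at ≤ –20 °C. Parent and active metabolite were extracted by protein precipitation/organic extraction (reserpine internal standard) and quantified by LC–MS/MS in positive-ion MRM. Non-compartmental Cmax/Tmax; linear/log trapezoidal AUC.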

liposarcoma [4] = conditions: cited from earlier work; remark: listed apart in the source
SREBP-1 = conditions: in the absence of increased gene expression; cited from earlier work
HIV = conditions: cited from earlier work
[5] = RECIST, 20 subjects, all dose levels

Q: Which results are given for Cc1c(O)cccc1C(=O)N[C@@H](CSc1ccccc1)[C@H](O)CN1C[C@H]2CCCC[C@H]2C[C@H]1C(=O)NC(C)(C)C [nelfinavir]?
A: range where anticancer activity was demonstrated in vitro (liposarcoma [1]): 5 to 10 µM; effect on tumor growth (liposarcoma xenograft): inhibition of tumor growth; subjects with CT partial response (PR) (liposarcoma [2]; [5]): 1; subjects with progressive disease at initial evaluation (liposarcoma [2]; [5]): 13; subjects with reduction in tumor size, but less than a PR (liposarcoma [2]; [5]): 1; clinical benefit (complete response, PR, plus SD) (liposarcoma [2]; of 20 subjects): 30%; subjects with clinical benefit (complete response, PR, plus SD) (liposarcoma [2]; of 20 subjects): 6; Mean peak plasma level ([3]; Level 4, 3,000 mg twice daily oral, six subjects): 7.3 mg/L; Mean peak plasma level ([3]; Level 5, 4,250 mg twice daily oral, three subjects): 6.3 mg/L; Tmax ([3]; human, plasma, oral, 4250 mg twice daily): 2 h; AUC ([3]; human, plasma, 3000 mg twice daily): 60900 ng·h/mL; AUC ([3]; human, plasma, 4250 mg twice daily): 37700 ng·h/mL; Acute toxicity count: Blood/bone marrow, Hemoglobin (Course 1, Grade 1): 3; Acute toxicity count: Blood/bone marrow, Leukocytes (total WBC) (Course 1, Grade 1): 2; Acute toxicity count: Blood/bone marrow, Other (Course 1, Grade 1): 1; Acute toxicity count: Blood/bone marrow, Platelets (Course 1, Grade 1): 1; Acute toxicity count: Cardiac arrhythmia ventricular arrhythmia (Course 1, Grade 1): 1; Acute toxicity count: Laboratory, Bicarbonate, serum-low (Course 1, Grade 1): 1; Acute toxicity count: Laboratory, Cholesterol, serum-high (Course 1, Grade 1): 2; Acute toxicity count: Laboratory, Glucose, serum-high (Course 1, Grade 1): 1; Acute toxicity count: Laboratory, Potassium, serum-low (Course 1, Grade 1): 2; Acute toxicity count: Laboratory, Triglyceride, serum-high (Course 1, Grade 1): 2; Acute toxicity count: Blood/bone marrow, Hemoglobin (Course 1, Grade 2): 1; Acute toxicity count: Blood/bone marrow, Lymphopenia (Course 1, Grade 2): 1; Acute toxicity count: Laboratory, Glucose, serum-high (Course 1, Grade 2): 1; Acute toxicity count: Laboratory, Lipase (Course 1, Grade 3): 1; Acute toxicity count: Blood/bone marrow, Hemoglobin (Subsequent courses, Grade 1): 2; Acute toxicity count: Blood/bone marrow, Lymphopenia (Subsequent courses, Grade 1): 1; Acute toxicity count: Blood/bone marrow, Platelets (Subsequent courses, Grade 1): 1; Acute toxicity count: Blood/bone marrow, Hemoglobin (Subsequent courses, Grade 2): 2; Acute toxicity count: Blood/bone marrow, Neutrophils (Subsequent courses, Grade 2): 1; Acute toxicity count: Blood/bone marrow, Leukocytes (total WBC) (human, in vivo): 1; Acute toxicity count: Constitutional, Fatigue (human, in vivo): 1; Acute toxicity count: Constitutional, Weight loss (human, in vivo): 1; Acute toxicity count: Dermatology/skin, Other (human, in vivo): 1; Acute toxicity count: Dermatology/skin, Rash/desquamation (human, in vivo): 1; Acute toxicity count: Gastrointestinal, Anorexia (human, in vivo): 1; Acute toxicity count: Gastrointestinal, Diarrhea (human, in vivo): 7; Acute toxicity count: Gastrointestinal, Nausea (human, in vivo): 1; Acute toxicity count: Gastrointestinal, Vomiting (human, in vivo): 1; Acute toxicity count: Laboratory, ALT, SGPT (human, in vivo): 1; Acute toxicity count: Laboratory, AST, SGOT (human, in vivo): 1; Acute toxicity count: Laboratory, Alkaline phosphatase (human, in vivo): 2; Acute toxicity count: Laboratory, Glucose, serum-high (human, in vivo): 3; Acute toxicity count: Laboratory, Potassium, serum-low (human, in vivo): 1; Acute toxicity count: Laboratory, Triglyceride, serum-high (human, in vivo): 2; Acute toxicity count: Neurology dizziness (human, in vivo): 1; Acute toxicity count: Pain (human, in vivo): 2; Acute toxicity count: Pulmonary dyspnea (human, in vivo): 1; Acute toxicity count: Pulmonary, Hypoxia (human, in vivo): 1; Acute toxicity count: Pulmonary, Other (human, in vivo): 1; Acute toxicity count: Constitutional, Fatigue (human, in vivo, 28 days): 1; Acute toxicity count: Dermatology/skin, Other (human, in vivo, 28 days): 1; Acute toxicity count: Dermatology/skin, Rash/desquamation (human, in vivo, 28 days): 1; Acute toxicity count: Gastrointestinal, Diarrhea (human, in vivo, 28 days): 2; Acute toxicity count: Gastrointestinal, Nausea (human, in vivo, 28 days): 2; Acute toxicity count: Gastrointestinal, Vomiting (human, in vivo, 28 days): 1; Acute toxicity count: Hemorrhage/bleeding (human, in vivo, 28 days): 1; Acute toxicity count: Hepatobiliary/pancreatitis (human, in vivo, 28 days): 1; Acute toxicity count: Laboratory, ALT, SGPT (human, in vivo, 28 days): 3; Acute toxicity count: Laboratory, AST, SGOT (human, in vivo, 28 days): 3; Acute toxicity count: Laboratory, Album, serum-low (human, in vivo, 28 days): 1; Acute toxicity count: Lymphatics/limb edema (human, in vivo, 28 days): 1; MTD (up to dose Level 5 (4,250 mg twice daily)): not reached; potency rank among HIV PIs in clonogenic assays (liposarcoma [4]): most potent HIV PI identified; precursor SREBP-1 protein expression (SREBP-1): dose-dependent increase

Q: Which “anticancer activity relative to parent molecule” value (liposarcoma [1]) does the source give for Cc1c(O)cccc1C(=O)N[C@@H](CSc1ccccc1)[C@H](O)CN1C[C@H]2CCCC[C@H]2C[C@H]1C(=O)NC(C)(C)CO [M8] here?
A: Its value is “comparable to its parent molecule”.

Q: What about the “activity in suppressing HIV replication relative to parent drug” value (HIV) of the same compound?
A: Its value is “as pharmacologically active as the parent drug”.

Q: What about the “time to peak plasma concentration” value ([3]; 3,000 mg nelfinavir twice daily) of the same compound?
A: The value was 4 to 6 h.

Q: What about the “time to peak plasma concentration” value ([3]; 4,250 mg nelfinavir twice daily) of the same compound?
A: Its value is 2 h.
